Assays:
Histone deacetylase 4 = Histone deacetylase 4 (Homo sapiens, UniProt P56524); experiment: Inhibition of HDAC4 using p53 (379 to 382 residues) based fluorogenic peptide substrate
Cytochrome P450 2C19 = Cytochrome P450 2C19 (Homo sapiens, UniProt P33261); experiment: Inhibition of CYP2C19 in human liver microsomes in presence of NADPH by LC-MS/MS method; assay type: ADME, Microsome
[1] = target: T1, Polyamine deacetylase HDAC10 (Homo sapiens, UniProt Q969S8); experiment: Inhibition of HDAC10 using p53 (379 to 382 residues) based fluorogenic peptide substrate
T1 sequence (Q969S8 whole entry): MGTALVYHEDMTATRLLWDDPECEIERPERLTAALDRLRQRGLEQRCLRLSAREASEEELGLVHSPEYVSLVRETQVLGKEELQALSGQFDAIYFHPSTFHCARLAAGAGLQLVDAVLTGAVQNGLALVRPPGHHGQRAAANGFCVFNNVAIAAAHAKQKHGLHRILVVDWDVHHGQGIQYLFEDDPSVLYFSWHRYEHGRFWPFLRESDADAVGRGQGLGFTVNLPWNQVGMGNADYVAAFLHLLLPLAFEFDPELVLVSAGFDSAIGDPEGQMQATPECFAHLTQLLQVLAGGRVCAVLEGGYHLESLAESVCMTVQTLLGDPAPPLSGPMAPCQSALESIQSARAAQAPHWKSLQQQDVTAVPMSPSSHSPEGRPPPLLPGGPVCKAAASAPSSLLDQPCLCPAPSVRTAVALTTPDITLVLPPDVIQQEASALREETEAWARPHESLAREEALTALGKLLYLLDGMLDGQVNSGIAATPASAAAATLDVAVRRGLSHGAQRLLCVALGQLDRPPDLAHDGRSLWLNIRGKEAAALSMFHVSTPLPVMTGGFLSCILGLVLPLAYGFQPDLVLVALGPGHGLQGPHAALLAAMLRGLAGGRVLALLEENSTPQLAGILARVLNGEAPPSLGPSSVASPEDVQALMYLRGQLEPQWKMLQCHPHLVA

Histone deacetylase 9 = Histone deacetylase 9 (Homo sapiens, UniProt Q9UKV0); experiment: Inhibition of HDAC9 using p53 (379 to 382 residues) based fluorogenic peptide substrate
[2] = target: T2, Protein deacetylase HDAC6 (Homo sapiens, UniProt Q9UBN7); experiment: Inhibition of HDAC6 using p53 (379 to 382 residues) based fluorogenic peptide substrate
T2 sequence (Q9UBN7 whole entry): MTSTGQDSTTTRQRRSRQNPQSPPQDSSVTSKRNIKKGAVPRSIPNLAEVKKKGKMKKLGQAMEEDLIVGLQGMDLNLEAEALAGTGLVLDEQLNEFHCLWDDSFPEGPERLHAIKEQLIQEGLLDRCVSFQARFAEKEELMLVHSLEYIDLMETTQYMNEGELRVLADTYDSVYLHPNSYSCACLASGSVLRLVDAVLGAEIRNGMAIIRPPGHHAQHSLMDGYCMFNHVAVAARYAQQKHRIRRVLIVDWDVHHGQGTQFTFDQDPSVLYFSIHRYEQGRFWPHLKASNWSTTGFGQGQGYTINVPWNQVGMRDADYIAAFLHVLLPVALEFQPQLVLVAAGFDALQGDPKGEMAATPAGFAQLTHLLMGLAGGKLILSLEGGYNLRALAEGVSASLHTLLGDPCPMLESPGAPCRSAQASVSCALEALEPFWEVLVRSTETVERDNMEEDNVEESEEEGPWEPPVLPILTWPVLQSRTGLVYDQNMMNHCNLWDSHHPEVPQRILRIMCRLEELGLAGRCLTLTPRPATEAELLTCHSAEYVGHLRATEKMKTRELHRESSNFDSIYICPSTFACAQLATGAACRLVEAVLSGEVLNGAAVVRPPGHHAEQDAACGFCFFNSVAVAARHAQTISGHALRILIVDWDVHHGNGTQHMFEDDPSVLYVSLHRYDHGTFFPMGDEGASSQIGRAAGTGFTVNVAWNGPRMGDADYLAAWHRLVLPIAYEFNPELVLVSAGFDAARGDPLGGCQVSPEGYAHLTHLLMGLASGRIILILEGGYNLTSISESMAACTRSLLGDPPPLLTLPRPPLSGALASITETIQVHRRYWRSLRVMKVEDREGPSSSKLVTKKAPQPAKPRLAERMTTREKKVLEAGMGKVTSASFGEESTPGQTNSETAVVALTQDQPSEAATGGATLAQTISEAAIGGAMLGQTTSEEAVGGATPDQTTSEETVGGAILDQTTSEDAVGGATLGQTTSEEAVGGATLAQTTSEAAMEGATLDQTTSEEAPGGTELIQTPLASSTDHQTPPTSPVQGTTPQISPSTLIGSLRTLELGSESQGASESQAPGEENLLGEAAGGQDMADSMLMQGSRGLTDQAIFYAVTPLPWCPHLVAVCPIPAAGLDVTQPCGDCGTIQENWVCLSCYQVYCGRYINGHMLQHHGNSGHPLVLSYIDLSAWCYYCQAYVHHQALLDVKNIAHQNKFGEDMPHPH

Histone deacetylase 11 = target: T3, Histone deacetylase 11 (Homo sapiens, UniProt Q96DB2); experiment: Inhibition of HDAC11 using p53 (379 to 382 residues) based fluorogenic peptide substrate
T3 sequence (Q96DB2 whole entry): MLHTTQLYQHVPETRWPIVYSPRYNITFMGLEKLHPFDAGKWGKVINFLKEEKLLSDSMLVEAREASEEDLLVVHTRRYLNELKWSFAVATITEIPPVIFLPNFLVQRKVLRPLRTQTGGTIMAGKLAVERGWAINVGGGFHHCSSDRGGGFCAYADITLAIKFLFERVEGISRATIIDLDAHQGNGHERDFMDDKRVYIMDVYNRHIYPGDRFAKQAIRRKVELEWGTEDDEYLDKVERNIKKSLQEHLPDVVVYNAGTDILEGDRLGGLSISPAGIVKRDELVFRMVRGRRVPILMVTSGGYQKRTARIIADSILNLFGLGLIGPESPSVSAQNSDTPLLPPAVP

[3] = Oral bioavailability in BALB/C mouse at 10 mg/kg by LC-MS/MS method; assay type: ADME, organism-based; conditions: BALB/C, in vivo
In short: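 Bioavailability from single-dose iv (2 mg/kg, 5% DMSO/40% PEG400/55% saline) and oral gavage (10 mg/kg, 0.445% microcrystalline cellulose microsuspension) studies in BALB/C nude mice (N = 16 per arm); plasma at eight (po) or nine (iv) time points, LC-MS/MS, noncompartmental analysis.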

[4] = Cmax in BALB/C mouse at 10 mg/kg, po or 2 mg/kg, iv by LC-MS/MS method; assay type: ADME, organism-based; conditions: BALB/C, in vivo
In short: (§1)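 Female-unspecified BALB/C nude mice (15−20 g, N = 16 per arm); iv bolus 2 mg/kg in 5% DMSO/40% PEG400/55% saline and/or oral gavage 10 mg/kg as 0.445% microcrystalline cellulose microsuspension. Blood sampled at nine (iv) or eight (po) time points into sodium heparin tubes; plasma by LC-MS/MS; noncompartmental analysis.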

[5] = Clearance in BALB/C mouse at 10 mg/kg, po or 2 mg/kg, iv by LC-MS/MS method; assay type: ADME, organism-based; conditions: in vivo; in short: as §1

Histone deacetylase 4, sequence (P56524 whole entry, the tested form may be a part): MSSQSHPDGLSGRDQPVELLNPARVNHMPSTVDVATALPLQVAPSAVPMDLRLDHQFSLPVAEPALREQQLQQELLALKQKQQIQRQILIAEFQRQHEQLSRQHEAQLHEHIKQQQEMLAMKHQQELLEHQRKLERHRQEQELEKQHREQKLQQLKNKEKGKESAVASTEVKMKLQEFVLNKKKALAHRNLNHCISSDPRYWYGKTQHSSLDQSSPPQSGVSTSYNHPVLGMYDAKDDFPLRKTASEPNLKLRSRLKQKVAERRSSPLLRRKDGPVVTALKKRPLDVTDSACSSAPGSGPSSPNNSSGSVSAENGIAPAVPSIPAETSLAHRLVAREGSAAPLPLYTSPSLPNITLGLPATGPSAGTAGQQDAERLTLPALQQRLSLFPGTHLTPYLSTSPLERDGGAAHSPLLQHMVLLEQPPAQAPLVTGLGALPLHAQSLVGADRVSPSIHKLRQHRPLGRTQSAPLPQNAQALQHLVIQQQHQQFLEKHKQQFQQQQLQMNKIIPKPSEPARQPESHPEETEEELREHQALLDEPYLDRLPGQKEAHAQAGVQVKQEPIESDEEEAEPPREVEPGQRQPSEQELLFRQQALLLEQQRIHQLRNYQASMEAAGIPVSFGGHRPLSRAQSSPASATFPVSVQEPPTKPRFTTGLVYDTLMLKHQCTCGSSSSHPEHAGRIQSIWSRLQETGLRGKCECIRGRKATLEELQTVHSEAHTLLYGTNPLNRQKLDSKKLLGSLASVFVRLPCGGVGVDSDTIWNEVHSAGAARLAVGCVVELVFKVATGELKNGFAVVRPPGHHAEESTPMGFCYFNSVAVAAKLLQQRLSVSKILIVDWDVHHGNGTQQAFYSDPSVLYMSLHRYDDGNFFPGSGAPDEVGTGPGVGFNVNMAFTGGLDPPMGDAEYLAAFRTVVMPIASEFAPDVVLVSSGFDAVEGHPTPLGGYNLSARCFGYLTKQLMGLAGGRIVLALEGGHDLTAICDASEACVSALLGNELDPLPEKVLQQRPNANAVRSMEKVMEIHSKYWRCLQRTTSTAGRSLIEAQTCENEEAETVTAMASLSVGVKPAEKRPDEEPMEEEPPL
Histone deacetylase 9, sequence (Q9UKV0 whole entry, the tested form may be a part): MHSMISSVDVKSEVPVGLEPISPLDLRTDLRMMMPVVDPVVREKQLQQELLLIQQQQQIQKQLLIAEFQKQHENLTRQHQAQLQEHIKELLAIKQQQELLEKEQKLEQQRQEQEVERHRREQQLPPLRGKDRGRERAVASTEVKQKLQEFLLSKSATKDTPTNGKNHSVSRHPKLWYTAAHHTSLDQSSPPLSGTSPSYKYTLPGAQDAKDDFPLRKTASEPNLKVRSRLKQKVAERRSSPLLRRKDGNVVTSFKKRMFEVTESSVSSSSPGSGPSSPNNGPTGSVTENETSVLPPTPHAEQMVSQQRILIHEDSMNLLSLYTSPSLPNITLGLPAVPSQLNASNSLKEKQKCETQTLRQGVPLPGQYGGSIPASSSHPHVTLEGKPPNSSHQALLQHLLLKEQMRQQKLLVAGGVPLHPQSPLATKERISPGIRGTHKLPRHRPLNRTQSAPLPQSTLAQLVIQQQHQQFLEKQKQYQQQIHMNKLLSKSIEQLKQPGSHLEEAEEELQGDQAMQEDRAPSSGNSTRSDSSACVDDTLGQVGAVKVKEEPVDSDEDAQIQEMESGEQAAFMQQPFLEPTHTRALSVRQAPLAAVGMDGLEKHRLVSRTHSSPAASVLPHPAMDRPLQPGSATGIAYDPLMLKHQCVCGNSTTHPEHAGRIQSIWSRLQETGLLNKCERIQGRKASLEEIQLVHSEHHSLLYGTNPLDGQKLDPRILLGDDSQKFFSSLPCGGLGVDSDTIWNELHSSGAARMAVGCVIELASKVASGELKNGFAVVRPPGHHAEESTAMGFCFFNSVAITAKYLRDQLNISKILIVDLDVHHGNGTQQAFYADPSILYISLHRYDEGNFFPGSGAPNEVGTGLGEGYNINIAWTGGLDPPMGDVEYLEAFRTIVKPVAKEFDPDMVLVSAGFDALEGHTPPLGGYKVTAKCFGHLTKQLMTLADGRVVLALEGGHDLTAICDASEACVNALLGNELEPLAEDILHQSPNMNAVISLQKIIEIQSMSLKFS
Cytochrome P450 2C19, sequence (P33261 whole entry, the tested form may be a part): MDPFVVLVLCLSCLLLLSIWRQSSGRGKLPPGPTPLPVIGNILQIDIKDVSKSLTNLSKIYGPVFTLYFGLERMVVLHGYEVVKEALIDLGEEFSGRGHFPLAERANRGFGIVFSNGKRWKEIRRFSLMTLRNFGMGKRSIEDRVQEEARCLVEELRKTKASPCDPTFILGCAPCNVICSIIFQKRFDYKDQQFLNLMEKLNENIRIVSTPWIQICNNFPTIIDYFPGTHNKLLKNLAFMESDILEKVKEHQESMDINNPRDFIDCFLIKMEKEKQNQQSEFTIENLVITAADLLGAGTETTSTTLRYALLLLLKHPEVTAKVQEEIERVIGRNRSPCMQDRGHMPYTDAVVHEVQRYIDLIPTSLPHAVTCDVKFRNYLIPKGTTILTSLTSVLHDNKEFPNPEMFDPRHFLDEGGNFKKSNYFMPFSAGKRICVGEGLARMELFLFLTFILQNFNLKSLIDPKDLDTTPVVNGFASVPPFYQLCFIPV

| Structure (SMILES) | IC50 (Histone deacetylase 4) [µM] | IC50 (Cytochrome P450 2C19) [µM] | IC50 [1] [µM] | IC50 (Histone deacetylase 9) [µM] | IC50 [2] [µM] | IC50 (Histone deacetylase 11) [µM] | bioavailability [3] [%] | Cmax [4] [ng/mL] | clearance [5] [mL/min/kg] |
| --- | --- | --- | --- | --- | --- | --- | --- | --- | --- |
| CN1C[C@H](C(=O)Nc2ccc(Cl)cc2)[C@@H](c2ccc(/C=C/C(=O)Nc3ccccc3N)cc2)C1 | 13 | 43 | 3.4 | 16 | > 30 | 14 |  |  |  |
| CN1C[C@H](C(=O)Nc2ccc(Cl)cc2)[C@@H](c2ccc(/C=C/C(=O)Nc3ccccc3N)cc2F)C1 (racemic) | 46 | 21 | 5 | 43 | > 30 | > 30 | 49 | 828 | 23 |
| CN1C[C@@H](C(=O)Nc2ccc(Cl)cc2)[C@H](c2ccc(/C=C/C(=O)Nc3ccccc3N)cc2)C1 | 36 | 43 | 1.6 | 13 | > 30 | 20 | 89 | 450 | 58 |

Source: ChEMBL document CHEMBL2177000, “Pharmacokinetic optimization of class-selective histone deacetylase inhibitors and identification of associated candidate predictive biomarkers of hepatocellular carcinoma tumor response” (J Med Chem, 2012)
